# Experimental data from BindingDB's records for doi:10.1021/jm00192a005 (1979).
# Biological target: T1, Thymidine kinase, cytosolic (Cricetulus griseus, UniProt P09768)
# T1 sequence (P09768 whole entry): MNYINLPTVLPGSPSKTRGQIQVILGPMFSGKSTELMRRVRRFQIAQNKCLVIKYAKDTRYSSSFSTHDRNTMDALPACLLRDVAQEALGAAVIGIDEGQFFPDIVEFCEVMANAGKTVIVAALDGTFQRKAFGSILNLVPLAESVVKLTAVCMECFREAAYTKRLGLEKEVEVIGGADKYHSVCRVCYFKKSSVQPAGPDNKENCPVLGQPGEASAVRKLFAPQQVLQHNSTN
# Test: Competitive inhibition of thymidine kinase in BHK21 (C13) cells using thymidine as substrate assessed as formation of TMP by Lineweaver-Burk plot analysis
# How it was run: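 BHK21(C13) cells sonicated in 0.05 M NaCl; 100000g supernatant stored in 50% glycerol at 4 °C. Assay in Tris-HCl 0.05 M pH 8.0, ATP 5 mM, MgCl2 2.5 mM, [14C]thymidine at four or more levels from 3.6 to 18 μM, two inhibitor levels plus a no-inhibitor control, duplicates, 10 min at 37 °C. [14C]TMP captured on DEAE-cellulose disks and counted by scintillation; Ki taken from Lineweaver-Burk plots.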
row,Ki [µM],SMILES
1,450,Nc1cn([C@H]2C[C@H](O)[C@@H](CO)O2)c(=O)[nH]c1=O
2,220,N#Cc1cn([C@H]2C[C@H](O)[C@@H](CO)O2)c(=O)[nH]c1=O
3,1700,NCc1cn([C@H]2C[C@H](O)[C@@H](CO)O2)c(=O)[nH]c1=O
4,72,CCCCCn1c(=O)c(C)cn([C@H]2C[C@H](O)[C@@H](CO)O2)c1=O
5,270,CC(=O)NCC(O)[C@H]1O[C@@H](n2cc(C)c(=O)[nH]c2=O)C[C@@H]1O (stereo partly drawn)
6,160,CCC(=O)NCC(O)[C@H]1O[C@@H](n2cc(C)c(=O)[nH]c2=O)C[C@@H]1O (stereo partly drawn)
7,190,CCNC[C@H]1O[C@@H](n2cc(C)c(=O)[nH]c2=O)C[C@@H]1O
8,270,CCCCNC[C@H]1O[C@@H](n2cc(C)c(=O)[nH]c2=O)C[C@@H]1O
9,180,CCCCCCNC[C@H]1O[C@@H](n2cc(C)c(=O)[nH]c2=O)C[C@@H]1O
10,4400,CCCCCCN(C[C@H]1O[C@@H](n2cc(C)c(=O)[nH]c2=O)C[C@@H]1O)C(C)=O
11,250,CC(=O)NCCNC[C@H]1O[C@@H](n2cc(C)c(=O)[nH]c2=O)C[C@@H]1O
12,900,CC(=O)N(C)CCN(C)C[C@H]1O[C@@H](n2cc(C)c(=O)[nH]c2=O)C[C@@H]1O
13,800,Cc1cn([C@H]2C[C@H](O)[C@@H](CSCCO)O2)c(=O)[nH]c1=O
14,500,Cc1cn([C@H]2C[C@H](O)[C@@H](CSCCC(=O)O)O2)c(=O)[nH]c1=O
15,1200,Cc1cn([C@H]2C[C@H](O)[C@@H](CSCCCC(=O)O)O2)c(=O)[nH]c1=O
16,2500,CC(=O)N[C@H]1C[C@H](n2cc(C)c(=O)[nH]c2=O)O[C@@H]1CO
17,12,CCS[C@H]1C[C@H](n2cc(C)c(=O)[nH]c2=O)O[C@@H]1CO
18,6500,"CC(=O)NC[C@H]1O[C@@H](n2cc(C)c(=O)[nH]c2=O)C[C@@H]1O [N-[(2R,5R)-3-Hydroxy-5-(5-methyl-2,4-dioxo-3,4-dihydro-2H-pyrimidin-1-yl)-tetrahydro-furan-2-ylmethyl]-acetamide]"
